Source: PubChem
RAM inhibit = blocks the yeast RAM network; S. cerevisiae dse1pr::URA3 reporter, 5-FOA growth OD615, 2 d; analog-sensitive cbk1-as2 kinase mutant strain; inhibition, % at 50 µM; 190,000 compounds, 1.8% hits; AID 868;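 active = inhibition above a set limit, 3 SD over mean compound inhibition, cut at about 8.4% in these data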;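 also: 0% = DMSO-only wells with no growth and 100% = 10 µM 1-NA-PP1 full growth; inhibition rescues growth on 5-FOA so higher OD means more RAM inhibition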
Phagocytosis inh = macrophage phagocytosis inhibition; 110,000 compounds, 0.07% hits; AID 1029; J774A.1 macrophage IgG-bead phagocytosis, imaging; inhibition, % at 5 µM;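 active = inhibition above the mean of the plate negative controls plus 5 SD, cut at about 13% in these data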;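 also: phagocytic index as fraction of beads internalized from green versus red external bead signal; plate controls were DMSO negative control for no effect and cytochalasin-D positive control for full effect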
Yeast lifespan up = yeast lifespan extension; S. cerevisiae growth with nicotinamide, OD615; deaD strain in restrictive glucose medium; inhibition of the nicotinamide effect, % at 10 µM; 130,000 compounds, 0.68% hits; AID 775;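 active = inhibition above a set limit, placed 3 SD over the median of all compounds, cut at about 26% in these data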;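 also: 0% = nicotinamide-treated wells and 100% = cells grown without nicotinamide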
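Buffer or medium: CSMM-D glucose medium, restrictive; test system: modified budding yeast, DeaD strain; compound: single dose 10 µM compound, 0.25% DMSO; schedule: culture preincubation 4 h, compound exposure 48 h, both 30 °C; detection: optical density (absorbance) at 615 nm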
BB579 growth dn = reduces growth of yeast BB579 in restrictive medium | AID 804 | inhibition, % at 10 µM | S. cerevisiae BB579 growth, OD615, 48 h | 140,000 compounds, 0.51% hits;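 active = inhibition above a set limit, 3 SD over the mean compound inhibition, cut at about 44% in these data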
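test system = yeast BB579 (DeaD) | buffer or medium = restrictive CSMM-D medium | doses = single compound dose of 10 µM, 0.25% DMSO final | times = 4 h preincubation and 48 h exposure at 30 °C | technique = culture absorbance at 615 nm | benchmarks = amphotericin B 10 µg/mL, positive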
RAM efflux-def = RAM network inhibitors in efflux-deficient yeast | shares compounds with RAM inhibit | S. cerevisiae efflux-deficient reporter strain, 5-FOA growth OD615, 2 days | max inhibition, % | 1,200 tested, under 10 active; call rule not given here;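 also: plate controls were vehicle for no effect and reference inhibitor for full effect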
The depositor's hits bear a star; . = not tested or not shown. In the library only some 2.7% were active in any assay of this set; here they are far more common.

SMILES | RAM inhibit | Phagocytosis inh | Yeast lifespan up | BB579 growth dn | RAM efflux-def
O=S(=O)(NCCc1csc(-c2ccc(C(F)(F)F)cc2)n1)c1ccc2c(c1)OCCO2 | 12* | 0 | 0 | -22 | 2
CCC(C)(C)NC(=O)C(c1ccc(OC)cc1)N(Cc1cccs1)C(=O)CCC(=O)Nc1cc(C)on1 (configuration not stated) | 0 | . | . | -17 | .
O=S(=O)(c1ccccc1)n1nc(-c2ccccc2)nc1NCc1ccco1 | 16* | -2 | -2 | -31 | 6
Cc1ccccc1OCC(=O)Nc1cccc(N(C)S(C)(=O)=O)c1 | 1 | 0 | -20 | -37 | .
C/C=C(/C)C(=O)OC(C)(C)[C@@H]1Cc2c(ccc3ccc(=O)oc23)O1 | 2 | . | 10 | -36 | .
CC1(C)[C@H]2CC=C(CN3CCC(N4CCC(C(=O)N5CCCC5)CC4)CC3)[C@@H]1C2 | -1 | . | . | . | .
Cc1noc(NS(=O)(=O)c2ccc(N/C=C/C(=O)c3ccncc3)cc2)c1C | 6 | . | 4 | -61 | .
CC(=O)Nc1ccc(-c2csc(NC(C)c3ccccc3)n2)cc1 (configuration not stated) | 2 | . | . | . | .
c1ccc(-c2nc(CSc3nnnn3-c3ccccc3)cs2)cc1 | 7 | 0 | -11 | -33 | 2
COc1ccccc1OCC(=O)N/N=C1/C=C(C)CC1 | 2 | . | . | . | .
CCc1c(C#N)c(SCc2c(C)noc2C)nc2c1C(=O)CC(C)(C)C2 | 12* | 1 | 14 | -1 | 3
CCOc1ccc(/C=C2/SC(=S)N(C(C(=O)O)c3ccccc3)C2=O)cc1OCC (configuration not stated) | 13* | . | . | . | 2
Cc1ccc(-c2csc3ncnc(N4CCN(C(=O)c5ccccc5)CC4)c23)cc1 | 0 | . | 29 | -63 | .
O=S(=O)(c1ccc(F)cc1)n1ccc(-c2cccc(OCc3ccc(Cl)cc3Cl)c2)n1 | 12* | . | -6 | -56 | 2
COc1ccc(Nc2nc3ccc(C)cn3c(=O)c2/C=N/O)cc1 | 5 | . | . | . | .
CCCCCC(=O)O[C@]1(C(C)=O)CC[C@H]2[C@@H]3CCC4=CC(=O)CC[C@]4(C)[C@H]3CC[C@@]21C | 12* | . | 7 | -47 | 3
Nc1nn2c(-c3ccccc3)cc(=O)[nH]c2c1N=Nc1ccc(Br)cc1 | 14* | . | . | . | 2
CCOC(=O)C1=C(c2ccccc2)N=c2s/c(=C\c3cc(OC)c(OC)c(OC)c3)c(=O)n2C1c1cccs1 (configuration not stated) | 12* | 0 | -15 | -12 | 4
CCOC(=O)/C=C1\SCC(=O)N1CC(=O)NC(C)c1ccc(F)cc1 (configuration not stated) | 2 | -5 | -5 | -25 | .
O=C(CN1CCN(S(=O)(=O)c2ccccc2)CC1)Nc1ccc([N+](=O)[O-])cc1 | 3 | . | 3 | -30 | .
Cc1ccc(NC(=O)c2ccc(F)cc2)cc1S(=O)(=O)N1CCCCCC1 | 12* | . | . | . | 2
C/C=C/c1ccc(OCC(=O)OCc2csc(Nc3ccc(C)cc3)n2)c(OC)c1 | 12* | -2 | -2 | -9 | 4
S=c1[nH]ncn2c1cc1oc3ccccc3c12 | 1 | . | . | . | .
O=C(/C=C/c1ccc(OC2CSC2)cc1)c1ccc(Cl)cc1 | 5 | . | -1 | -12 | .
COc1ccc(N(C)S(=O)(=O)c2cccc(C(=O)OCC(=O)Nc3sc4c(c3C#N)CCCCC4)c2)cc1 | 11* | -11 | 5 | -9 | 2
COc1ccc(Cl)cc1N(C(=O)Nc1cccc(Cl)c1)C1=NCC(C)S1 (configuration not stated) | 0 | -8 | -1 | -24 | .
COc1ccccc1OC(=O)CCN1c2ccccc2Sc2ccccc21 | 14* | -11 | 1 | -23 | 6
COCCn1c(=O)[nH]c2cc(C(=O)NCCc3ccc(S(N)(=O)=O)cc3)ccc2c1=O | 1 | . | . | . | .
COC(=O)COc1cccc(NC(=O)c2cccc(C)c2)c1 | 0 | . | . | . | .
